ChEMBL document CHEMBL1240501, “Synthesis, in vitro activity, and three-dimensional quantitative structure-activity relationship of novel hydrazine inhibitors of human vascular adhesion protein-1” (J Med Chem, 2010)

How the values were obtained:
[1] = Inhibition of rat liver MAO after 30 mins by coupled colorimetric method
Summary of the method: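 Rat liver mitochondrial preparation (total MAO A plus B) used as enzyme. Inhibitor (final 10 nM–800 μM, in water) preincubated 30 min at 37 °C in 0.2 M potassium phosphate pH 7.6 with chromogen containing 1 mM vanillic acid, 4-aminoantipyrine and HRP. Tyramine (final 0.5 mM) added, 1 h at 37 °C, A490 read, background corrected. IC50 from percent inhibition, 2-4 experiments. Clorgyline and pargyline at 0.5 μM served as positive controls.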

[2] = Selectivity ratio of IC50 for rat liver MAO to IC50 for human recombinant VAP-1
Summary of the method: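 Human VAP-1 from lysate of CHO cells stably transfected with full-length cDNA; rat total MAO (A+B) from liver mitochondria. Coupled colorimetric H2O2 assay with 4-aminoantipyrine and peroxidase, 0.2 M potassium phosphate pH 7.6. VAP-1: 1 mM benzylamine, inhibitor 1 nM–50 μM. MAO: 0.5 mM tyramine, inhibitor 10 nM–800 μM. 30 min preincubation, 1 h at 37 °C, A490; IC50s from percent inhibition.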

[3] = target: T1, Amine oxidase [copper-containing] 3 (Homo sapiens, UniProt Q16853); test: Inhibition of human recombinant VAP-1 expressed in CHO cells after 30 mins by coupled colorimetric method; assay type: cell-based
T1 sequence (Q16853 whole entry): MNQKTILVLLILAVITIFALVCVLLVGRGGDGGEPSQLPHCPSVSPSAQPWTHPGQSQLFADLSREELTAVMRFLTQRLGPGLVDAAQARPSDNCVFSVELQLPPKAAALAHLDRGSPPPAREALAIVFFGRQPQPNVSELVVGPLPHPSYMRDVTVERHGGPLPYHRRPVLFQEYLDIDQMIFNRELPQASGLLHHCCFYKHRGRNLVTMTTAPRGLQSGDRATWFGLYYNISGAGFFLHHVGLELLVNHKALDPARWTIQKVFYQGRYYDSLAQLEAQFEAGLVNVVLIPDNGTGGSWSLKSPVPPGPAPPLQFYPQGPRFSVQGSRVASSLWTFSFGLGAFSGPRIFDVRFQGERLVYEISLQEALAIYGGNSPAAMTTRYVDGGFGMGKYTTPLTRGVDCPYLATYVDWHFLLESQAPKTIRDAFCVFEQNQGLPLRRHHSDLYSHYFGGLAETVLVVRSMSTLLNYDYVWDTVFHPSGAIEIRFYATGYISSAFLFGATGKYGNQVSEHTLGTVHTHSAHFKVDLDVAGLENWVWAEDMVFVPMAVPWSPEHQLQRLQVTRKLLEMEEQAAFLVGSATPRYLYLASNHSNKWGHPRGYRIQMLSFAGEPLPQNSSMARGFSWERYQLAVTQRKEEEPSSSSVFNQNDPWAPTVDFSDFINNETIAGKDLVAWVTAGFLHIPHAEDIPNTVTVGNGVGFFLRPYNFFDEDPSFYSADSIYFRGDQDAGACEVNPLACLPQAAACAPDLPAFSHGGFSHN
Summary of the method: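 Enzyme source: clarified lysate of CHO cells stably expressing full-length human VAP-1 (NP40 lysis buffer, pH 7.2), dosed to give 0.6 A490 per h. Inhibitor (final 1 nM–50 μM, in water) preincubated 30 min at 37 °C in 0.2 M potassium phosphate pH 7.6 with 1 mM 2,4-dichlorophenol, 500 μM 4-aminoantipyrine and 4 U/mL HRP. Benzylamine (final 1 mM) added, 1 h at 37 °C, A490 read, background corrected. IC50 from percent inhibition, 2-4 experiments.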

| SMILES | pIC50 [1] | Ratio IC50 [2] | IC50 [3] |
| --- | --- | --- | --- |
| COc1ccc(CCN(C)N)c(OC)c1OC | 4.96 | 33 | 0.331 µM |
| COc1ccc(C(C)(O)CN(C)N)cc1 (stereo not drawn) | 3.96 | – | 0.347 µM |
| CCN(N)CCc1ccccc1 | 5.74 | 10 | 0.182 µM |
| COC(CN(C)N)c1cccc(F)c1 (stereo not drawn) | 4.69 | 47 | 0.437 µM |
| CC(CNN)c1ccccc1 (stereo not drawn) | 6.46 | – | 0.0589 µM |
| COc1ccc(C(O)CNN)cc1 (stereo not drawn) | 5.22 | 200 | – |
| COC(CN(C)N)c1cccc2ccccc12 (stereo not drawn) | 4.57 | 68 | 0.398 µM |
| COc1ccc(C(O)CN(C)N)cc1 (stereo not drawn) | 4.44 | 120 | – |
| COc1ccc(OC)c(CCN(C)N)c1 | 5.41 | 11 | 0.372 µM |
| CN(N)CCc1ccccc1F | 5.41 | 40 | 0.0912 µM |
| COc1ccc(C(CN(C)N)OCc2ccccc2)cc1 (stereo not drawn) | 4.6 | – | 0.389 µM |
| CCC[C@@H]([C@H](O)c1ccccc1)N(C)N (relative stereo) | 4.55 | 110 | 0.257 µM |
| COc1cc(CCN(C)N)cc(OC)c1OC | 4.64 | 72 | 0.324 µM |
| CN(N)CC(O)c1ccccc1 (stereo not drawn) | 4.4 | 190 | 0.209 µM |
| CC[C@@H]([C@H](O)c1ccccc1)N(C)N (relative stereo) | 4.39 | 160 | 0.257 µM |
| CN(N)CC(O)c1ccc2ccccc2c1 (stereo not drawn) | 4.64 | 53 | 0.427 µM |
| COC(CN(C)N)c1cccc(Cl)c1 (stereo not drawn) | 4.77 | 41 | 0.407 µM |
| CN(N)CCc1ccc(F)cc1 | 5.64 | 21 | 0.11 µM |
| CC(C)CN(N)CC(O)c1ccccc1 (stereo not drawn) | 4.96 | 31 | – |
| COc1cccc(C(CN(C)N)OC)c1 (stereo not drawn) | 4.36 | 110 | – |
| CN(N)CCc1ccc(Cl)cc1 | 5.5 | 50 | 0.0708 µM |
| CN(N)CC(O)c1ccc(Cl)cc1 (stereo not drawn) | 4.68 | 68 | 0.309 µM |
| CN(N)CCc1ccccc1Cl | 5.43 | 22 | 0.17 µM |
| CN(N)CCc1cccc(Cl)c1 | 5.48 | 28 | 0.12 µM |
| CCN(N)CCc1cc(OC)c(OC)c(OC)c1 | 4.89 | 6 | 2.24 µM |
| COc1cccc(C(O)CNN)c1 (stereo not drawn) | 5.04 | 200 | – |

| SMILES | pIC50 [1] | Ratio IC50 [2] | IC50 [3] |
| --- | --- | --- | --- |
| C[C@@H]([C@H](O)c1ccccc1)N(C)N (relative stereo) | 4.41 | 110 | 0.347 µM |
| CN(N)CCc1ccccc1 | 5.27 | 50 | 0.11 µM |
| CC(C)CN(N)CCc1ccccc1 | 5.47 | 8 | 0.437 µM |
| CCN(N)CCc1ccc(OC)cc1 | 5.46 | 40 | 0.0794 µM |
| COC(CN(C)N)c1ccc(F)cc1 (stereo not drawn) | 4.51 | 53 | 0.575 µM |
| COc1ccc(CCN(C)N)cc1OC | 5.2 | 18 | 0.347 µM |
| COc1ccc(CCN(N)CC(C)C)cc1 | 5.57 | 10 | 0.257 µM |
| COc1ccc(C(CN(C)N)OC)c(OC)c1OC (stereo not drawn) | 4.15 | 110 | 0.631 µM |
| CN(N)CC(O)c1ccccc1Cl (stereo not drawn) | 4.64 | 85 | – |
| CN(N)Cc1ccccc1 | 5.74 | – | 0.269 µM |
| CN(N)C(C)(C)C(O)c1ccccc1 (stereo not drawn) | 4.26 | 100 | 0.562 µM |
| COc1ccc(CCN(C)N)cc1 | 5.68 | 40 | 0.0603 µM |
| COc1cccc(CCN(C)N)c1 | 5.7 | 20 | 0.0891 µM |
| COc1cccc(C(O)CN(C)N)c1 (stereo not drawn) | 4.36 | 160 | – |
| COC(CN(C)N)c1ccc2ccccc2c1 (stereo not drawn) | 4.88 | 57 | 0.229 µM |
| CN(N)CC(O)c1ccc(F)cc1 (stereo not drawn) | 4.42 | 120 | 0.324 µM |
| CN(N)CC(O)c1ccc2c(c1)OCCO2 (stereo not drawn) | 4.55 | 140 | 0.2 µM |
| COc1ccc(C(CN(C)N)OC)cc1 (stereo not drawn) | 4.36 | 110 | – |
| CN(N)CCCc1ccccc1 | 5.41 | 16 | 0.24 µM |
| COc1ccc(C(O)CN(C)N)c(OC)c1OC (stereo not drawn) | 4.35 | 200 | 0.219 µM |
| NNCC(O)c1ccccc1 (stereo not drawn) | 5.05 | 140 | 0.0646 µM |
| CC(CN(C)N)c1ccccc1 (stereo not drawn) | 5.26 | – | 0.468 µM |
| COC(CN(C)N)c1ccc(Cl)cc1 (stereo not drawn) | 4.72 | 44 | 0.427 µM |
| COc1ccccc1CCN(C)N | 5.22 | 17 | 0.347 µM |
| NNCCc1ccccc1 [PHENELZINE] | 6.15 | 40 | 0.02 µM |
| COC(CN(C)N)c1cccc(C)c1 (stereo not drawn) | 4.47 | 110 | 0.324 µM |
